# Test results reported in paper PMC10908290 (Drug Design, Development and Therapy, 2024).
# Assays:
# mushroom tyrosinase = assay: Mushroom tyrosinase inhibitory activity, spectrophotometric, L-DOPA substrate; type: biochemical
# S. aureus = assay: Minimum inhibitory concentration, S. aureus; type: cell-based; settings: Staphylococcus aureus, read-out: Minimal Inhibitory Concentration (MIC)
# MCF-7 = assay: Cytotoxic activity, MCF-7; type: cell-based; settings: for CC50: MCF7, read-out: LC50; for SI (Selectivity Index): IC50 value normal cell / IC50 value cancer cell (Vero / MCF-7)
# [1] = DPPH free radical scavenging; settings: Table 6, unit not given
# Method in brief: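 Test compound solutions (25 or 100 µg/mL in methanol) added to 0.004% (w/v) methanolic DPPH. After 30 min incubation, absorbance read at 517 nm. Percent inhibition calculated against DPPH solution lacking test material. Run in triplicate.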
# [2] = Cytotoxic activity, normal Vero cell line; type: cell-based; settings: African green monkey, Vero cells (normal cell line)
# E. coli = assay: Minimum inhibitory concentration, E. coli; type: cell-based; settings: Escherichia coli, read-out: Minimal Inhibitory Concentration (MIC)
# E. coli (MTCC 739) = assay: Antibacterial disc diffusion, E. coli; type: cell-based; settings: Escherichia coli, MTCC739, 24 h, read-out: Diameter of Growth Inhibition Zone
# Method in brief: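 Test compound dissolved in DMSO at 100 μg/mL and loaded onto 8 mm sterile filter-paper discs. E. coli MTCC 739 prepared from pure colonies in sterile saline, adjusted to 0.5 McFarland, and swabbed onto Mueller-Hinton agar. Plates incubated 24 h at 37°C, then zone of inhibition measured. Ampicillin as reference. Mean ± SD of three independent experiments.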
SMILES,percentage of tyrosinase inhibition (mushroom tyrosinase; 25 µg/mL),percentage of tyrosinase inhibition (mushroom tyrosinase; 50 µg/mL),percentage of tyrosinase inhibition (mushroom tyrosinase; 100 µg/mL),MIC (S. aureus),CC50 (MCF-7; Homo sapiens),"IC (TGI) (MCF-7; Homo sapiens, MCF7, read-out: TGI)",SI (Selectivity Index) (MCF-7),"Cytotoxic activity (MCF-7; Table 6, unit not given, equals MCF-7 LC50)",Antioxidant activity (100 µg/mL) [1],CC50 [2],Tyrosinase inhibition IC50 (mushroom tyrosinase; mean ± SE of three experiments),MIC (E. coli),zone of inhibition at 100 µg/mL (E. coli (MTCC 739))
"O=c1cc(CO)occ1O [Kojic acid, reference compound]",56.23 ± 1.12%,67.21 ± 1.12%,84.65 ± 1.62%,–,–,–,–,–,–,–,–,–,–
"Cc1ccccc1NC(=O)C1C(=O)C(c2ccccc2)c2ccc3c(c21)C(=O)c1ccccc1C3=O (stereo not shown) [Compound 1, 2,6,11-Trioxo-3-Phenyl-N-(o-Tolyl)-2,3,6,11-Tetrahydro-1H-Cyclopenta[a]anthracene-1-Carboxamide]",13.72 ± 0.02%,49.30 ± 1.06%,51.23 ± 0.23%,64 µg/mL,87 ± 0.16 µg/mL,60.1 ± 0.09 µM,1.06,87.0± 0.16,58.11,93.01 ± 0.05 µg/mL,77.62 ± 1.20 µg/mL,> 100 µg/mL,–
CC1(C)S[C@@H]2[C@H](NC(=O)[C@H](N)c3ccccc3)C(=O)N2[C@H]1C(=O)O [Ampicillin],–,–,–,–,–,–,–,–,–,–,–,–,17 mm
"COc1cccc2c1C(=O)c1c(O)c3c(c(O)c1C2=O)C[C@@](O)(C(=O)CO)C[C@@H]3O[C@H]1C[C@H](N)[C@H](O)[C@H](C)O1 [Doxorubicin, reference compound]",–,–,–,–,0.74 ± 0.01 µg/mL,–,26.82,–,–,19.85 ± 0.02 µg/mL,–,–,–
